Results from different studies.
Protocols differ between the studies behind these lines.
M-phase phosphoprotein 8 chromodomain: M-phase phosphoprotein 8, chromodomain (Homo sapiens, UniProt Q99549)
HTR1A: 5-hydroxytryptamine receptor 1A (HTR1A, Homo sapiens, UniProt P08908)
AChE: AChE (Phlebotomus papatasi, UniProt M1F887)
ESR1: Estrogen receptor (ESR1, Homo sapiens, UniProt P03372)

For `CCN(CCCC[C@H](NC(=O)[C@H](CC(C)C)NC(=O)[C@H](C)NC(=O)[C@H](CC1CCCCC1)NC(=O)c1cccnc1)C(=O)N[C@@H](CO)C(N)=O)C(C)C`, the IC50 was 1500 nM (M-phase phosphoprotein 8 chromodomain; cell-free assay; TR-FRET).
`NCCc1c[nH]c2ccc(Cl)cc12` gave a Ki of 5.5 nM (HTR1A; ligand displacement; radioligand).
`CCN(CCCC[C@H](NC(=O)[C@H](C)NC(=O)[C@H](C)NC(=O)[C@H](Cc1ccccc1)NC(=O)c1cccnc1)C(=O)N[C@@H](CO)C(N)=O)C(C)C` gave an IC50 of 3400 nM (M-phase phosphoprotein 8 chromodomain; cell-free assay; TR-FRET).
With `CNC(=O)Oc1ccc2c(c1)[C@]1(C)CCN(C)[C@@H]1N2C` the IC50 was 9 nM (AChE; enzyme activity; inhibitor).
`C[C@]12CC[C@H]3[C@@H](CCC4=C[C@@H](O)CC[C@@H]43)[C@@H]1CC[C@@H]2O` has an IC50 of 134 nM (ESR1; ligand displacement).
With `C[C@]1(O)CC[C@H]2[C@@H]3CCC4=CC(=O)CCC4=C3CC[C@@]21C` the EC50 was 4230 nM (ESR1; reporter gene; agonist).
For `C=CC[N+](C)(C)c1ccc(CCC(=O)CCc2ccc([N+](C)(C)CC=C)cc2)cc1`, the IC50 was 30 nM (AChE; enzyme activity; inhibitor).
For `NCCc1c[nH]c2ccc(F)cc12`, the Ki was 18 nM (HTR1A; ligand displacement; radioligand).
